The structures appear in SMILES notation. The source made the active and inactive calls. No cut-off for these calls is given here.

From ChEMBL document CHEMBL1649152, “Pharmacokinetics of hydroxychloroquine and its clinical implications in chemoprophylaxis against malaria caused by Plasmodium vivax” (Antimicrob Agents Chemother, 2009) come the findings set out here.

Data set [1] is described as follows: Tmax in healthy human at 400 mg, po administered as single dose. Conditions: in vivo. Type of data set: ADME, organism-based. The essentials: (§1)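 Six healthy subjects (study Ia), fasted from 10 h before to 4 h after the oral dose; serial plasma sampled up to 314 h. Plasma extracted with diethyl ether, then reversed-phase HPLC on a C18 column with fluorescence detection (ex 320/em 370 nm). Noncompartmental analysis: Cmax and Tmax observed; terminal t1/2 = ln2/λz; AUC by linear-log trapezoidal, AUCinf extrapolated.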

A short description of data set [2]: Cmax in healthy human plasma at 400 mg, po administered as single dose. Type of data set: ADME, organism-based. The arrangement: dose 400 mg, route oral. The essentials:
as §1

Data set [3] can be described thus: Terminal half life in healthy human at 400 mg, po administered as single dose. The format is ADME, organism-based. The following applies: in vivo, read-out: beta t1/2 (converted). Put shortly: as §1
Data set [4] in a line: AUC (last) in healthy human at 400 mg, po administered as single dose. The format is ADME, organism-based. Further details: dose 400 mg, time 0 - last, route oral. The following applies: plasma. Put shortly:
as §1

Data set [5] is described as follows: AUC (infinity) in healthy human at 400 mg, po administered as single dose. Type of data set: ADME, organism-based. Further details: dose 400 mg, time infinity, route oral. Conditions: plasma. Put shortly:
as §1

The nature of data set [6]: Apparent oral clearance in healthy human at 400 mg, po administered as single dose. The format is ADME, organism-based. The following applies: in vivo.
Data set [7] can be described thus: Apparent peripheral distribution volume in healthy human at 400 mg, po administered as single dose. Type of data set: ADME, organism-based. Conditions: in vivo, read-out: Vz/F.
The test system of data set [8] is Homo sapiens. Description: Tmax in healthy human assessed as desethylchloroquine level at 400 mg, po administered as single dose. Type of data set: ADME, organism-based. Conditions: in vivo. The essentials: as §1
Data set [9] concerns Homo sapiens. Description: Cmax in healthy human plasma assessed as desethylchloroquine level at 400 mg, po administered as single dose. The following applies: in vivo. The format is ADME, organism-based. Further details: dose 400 mg, route oral. Put shortly:
as §1

Data set [10] has as its system Homo sapiens. The data set is described as follows: Terminal half life in healthy human assessed as desethylchloroquine level at 400 mg, po administered as single dose. Type of data set: ADME, organism-based. The following applies: in vivo. Put shortly: as §1
Data set [11] concerns Homo sapiens. Description: AUC (last) in healthy human assessed as desethylchloroquine level at 400 mg, po administered as single dose. The following applies: in vivo. Type of data set: ADME, organism-based, Plasma. Further details: dose 400 mg, time 0 - last, route oral. The essentials: as §1
Data set [12] concerns Homo sapiens. The data set is described as follows: AUC (infinity) in healthy human assessed as desethylchloroquine level at 400 mg, po administered as single dose. Type of data set: ADME, organism-based, Plasma. Further details: dose 400 mg, route oral, time infinity. Conditions: in vivo. Put shortly: as §1
Data set [13] has as its system Homo sapiens. Description: Ratio of AUC for desethylchloroquine level to AUC for compound in healthy human at 400 mg, po administered as single dose. The format is ADME, organism-based. The following applies: in vivo. Put shortly: (§2)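 Six healthy volunteers in study Ia, fasted from 10 h before to 4 h after dosing, sampled serially up to 314 h. Plasma was stored at –70°C, ether-extracted from ammonia-alkalinised plasma with an internal standard, and assayed by C18 RP-HPLC with fluorescence (ex 320/em 370 nm). Calibration was 10–2,000 ng/ml for parent and 5–200 ng/ml for DCQ/BDCQ. Metabolite and parent AUCs came from noncompartmental linear-log trapezoidal analysis with λz extrapolation to infinity.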

The test system of data set [14] is Homo sapiens. The data set is described as follows: Ratio of AUC for bisdesethylchloroquine level to AUC for compound in healthy human at 400 mg, po administered as single dose. Type of data set: ADME, organism-based. Conditions: in vivo. The essentials: as §2
Data set [15] has as its system Homo sapiens. Description: Tmax in healthy human assessed as bisdesethylchloroquine level at 400 mg, po administered as single dose. Type of data set: ADME, organism-based. The following applies: in vivo. The essentials: as §1
Data set [16] has as its system Homo sapiens. The data set is described as follows: Cmax in healthy human plasma assessed as bisdesethylchloroquine level at 400 mg, po administered as single dose. Type of data set: ADME, organism-based. The arrangement: dose 400 mg, route oral. The following applies: in vivo. The essentials:
as §1

In data set [17] the test system is Homo sapiens. The data set is described as follows: Terminal half life in healthy human assessed as bisdesethylchloroquine level at 400 mg, po administered as single dose. The following applies: in vivo. The format is ADME, organism-based. Put shortly: as §1
Data set [18] concerns Homo sapiens. The data set is described as follows: AUC (last) in healthy human assessed as bisdesethylchloroquine level at 400 mg, po administered as single dose. Type of data set: ADME, organism-based, Plasma. The following applies: in vivo. Further details: dose 400 mg, route oral, time 0 - last. Put shortly: as §1
Data set [19] deals with Homo sapiens. The data set is described as follows: AUC (infinity) in healthy human assessed as bisdesethylchloroquine level at 400 mg, po administered as single dose. Type of data set: ADME, organism-based, Plasma. Further details: dose 400 mg, time infinity, route oral. The following applies: in vivo. Put shortly:
as §1

Another data set concerns Plasmodium vivax. Description: Antimalarial activity against Plasmodium vivax infected in patient assessed as prophylaxis at 400 mg, po once a week.

Regarding `CCN(CCO)CCCC(C)Nc1ccnc2cc(Cl)ccc12` (stereo not given) [HYDROXYCHLOROQUINE], the values for the Tmax (in data set [1]; in the data set with Homo sapiens [8]; in the data set on Homo sapiens [15]) were 2.4 h, 6.1 h and 72.8 h, respectively. For the same compound, the Cmax is 1.22 µM in data set [2], 0.06 µM with Homo sapiens [9] and 0.36 µM in the data set on Homo sapiens [16]. In addition, the half-life in data set [3] is 172 h. The AUC(0-t) in [4] stood at 75.4 µM·h. The compound also displayed an AUC(0-inf) in data set [5] of 102 µM·h. Further, the CL/F in data set [6] was 200 mL/min. The Vd/F in [7] came out at 2850 L. Also, the “beta t1/2” value is 549.9 h with Homo sapiens [10] and 241 h in the data set with Homo sapiens [17]. Also, the AUC amounted to 12.2 µM·h in the data set on Homo sapiens [11], 37.7 µM·h with Homo sapiens [12], 34 µM·h in the data set on Homo sapiens [18] and 53.6 µM·h in the data set on Homo sapiens [19]. Also, the Ratio with Homo sapiens [13] turned out to be 0.39; with Homo sapiens [14], 0.63. Moreover, in the data set on Plasmodium vivax, the outcome was inactive.

As usually defined, the Tmax is the time from dosing to the highest level. By Cmax is commonly meant the maximum level reached in the sampled fluid or tissue. What is called AUC(0-t) is the area under the concentration-time curve up to a stated or last time point. In general, AUC(0-inf) refers to the area under the concentration-time curve extrapolated to infinity. Lower therefore signals low exposure. Broadly, the CL/F is the apparent clearance, not corrected for the fraction that reaches the circulation. For orientation: AUC means the area under the concentration-time curve, a measure of exposure.
